Two compounds from publication PMC4837022 (Nature chemical biology, 2016) can be followed below.

Common to all, as to assay type: cell-based, murine
The test system of assay [1] is CD4+ T-cell blasts (S-phase entry). In words: S-phase entry by EdU labeling, delayed inhibitor addition. As to conditions: GDC-0941 1.5 µM added 12 hours after IL-2 stimulation.
Assay [2] deals with CD4+ T-cell blasts. Description: IL-2-driven T-cell proliferation. The note with it: Mus musculus, read-out: EC90 for blocking T-cell proliferation.
Assay [3] concerns pSTAT5 in CD4+ T-cell blasts. Description: pSTAT5 time course after IL-2 stimulation. As to conditions: tofacitinib 50 nM. A digest of the protocol:
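Rested mouse CD4+ T-cell blasts received 15 nM test compound or a reference JAK inhibitor (50 nM), 2 h before or 90 min after rhIL-2 (50 u/mL). pSTAT5 and pS6 (Ser240/244) were read by phosphoflow at the indicated times from 15 min onward: 2% PFA fixation, 90% methanol permeabilisation, barcoding. MFI was normalised to the 15-min DMSO maximum and given as mean ± SEM of 4–10 independent experiments.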

Structures are written as SMILES. Where only a bound is given, the exact number is not on record here.

In the case of `CS(=O)(=O)N1CCN(Cc2cc3nc(-c4cccc5[nH]ncc45)nc(N4CCOCC4)c3s2)CC1` [GDC0941], in assay [1], the S-phase entry result is listed as “prevented the majority of cells from entering S-phase”.

With `C[C@@H]1CCN(C(=O)CC#N)C[C@@H]1N(C)c1ncnc2[nH]ccc12` [tofacitinib], in assay [2], the EC90 turned out to be 50 nM. The “reduction of pSTAT5 levels during the second wave” value in assay [3] was greater than 50%.
